What was measured:
Format in all cases: ADME, organism-based
[1] = Oral bioavailability in mouse; conditions: in vivo
How it was run: (§1)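 Mouse pharmacokinetics after IV and oral dosing. Vehicle D5W. Clearance, volume of distribution, half-life, AUC over 0−24 h and oral bioavailability were derived. Each value is the average of four animals.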

Mus musculus = species on record: Mus musculus; assay: Drug metabolism in mouse assessed as formation of 3-((5-(3-(1,4-diazepane-1-carbonyl)phenyl)furan-2-yl)methylene)-5-chloroindolin-2-one; conditions: in vivo
[2] = AUC (0 to 24 hrs) in po dosed mouse; design: time < 24 hr, route oral; conditions: plasma; how it was run: as §1
[3] = Volume of distribution in iv dosed mouse; conditions: in vivo; how it was run: as §1
[4] = Half life in iv dosed mouse; conditions: in vivo; how it was run: as §1
[5] = Clearance in iv dosed mouse; conditions: in vivo; how it was run: as §1

bioavailability [1]: 23% | Drug metabolism (Mus musculus): Active | AUC(0-t) at 24 h [2]: 1020 ng·h/mL | Vd [3]: 85 L/kg | half-life [4]: 27 h | clearance [5]: 35 mL/min/kg
Structure (SMILES): CN1CCCN(C(=O)c2cccc(-c3ccc(/C=C4/C(=O)Nc5ccc(Cl)cc54)o3)c2)CC1

Reference: ChEMBL document CHEMBL2034977, “Discovery of CX-6258. A Potent, Selective, and Orally Efficacious pan-Pim Kinases Inhibitor” (ACS Med Chem Lett, 2012)
